Measured values collected from several papers.
Lines come from different studies, so protocols differ.
Organism: Pseudomonas aeruginosa
Read-out: microbial growth

| SMILES | test | test system | conditions | MIC |
| --- | --- | --- | --- | --- |
| COc1c(C)c(OC(C)=O)c(C)c(OC(C)=O)c1C(=O)/C=C/c1ccccc1 | broth dilution | ATCC27853 | – | 5000 µg/mL |
| CN(C)[C@@H]1C(O)=C(C(N)=O)C(=O)[C@@]2(O)C(O)=C3C(=O)c4c(O)c(NC(=O)CNC(C)(C)C)nc(F)c4C[C@H]3C[C@@H]12.Cl.Cl | broth dilution | ATCC27853 | – | > 32 µg/mL |
| O=C(CCc1ccc(O)c(O)c1)NCCCCCCCC[P+](c1ccccc1)(c1ccccc1)c1ccccc1.[Br-] | broth dilution | ATCC27853 | 18 h | > 32 µg/mL |
| CN(C)CC(C)(C)CNc1nc(F)c2c(c1O)C(=O)C1=C(O)[C@]3(O)C(=O)C(C(N)=O)=C(O)[C@@H](N(C)C)[C@@H]3C[C@@H]1C2.Cl | broth dilution | ATCC27853 | – | 32 µg/mL |
| O=c1[nH]cc(F)c(=O)[nH]1 | broth dilution | – | 24 h | 4 µg/mL |
| O=C(O)c1cn(C2CC2)c2cc(N3CCNCC3)c(F)cc2c1=O | – | – | – | 1.6 µg/mL |
| CC(C)Oc1c(NC(=O)c2ccc(NC(=O)[C@H](CC(N)=O)NC(=O)c3ccc(NC(=O)c4ccc(C#N)nc4)cc3)cc2)ccc(C(=O)Nc2ccc(C(=O)O)cc2)c1O | – | PA14 | – | > 64 µg/mL |
| CCCCCCC/C=C/C(=O)N1C(=O)/C(=C(/C)O)C(=O)C1CO (stereo not shown) | – | PA01 | – | > 200 µg/mL |
| CCCCCCCCCC(=O)Oc1c(C)c(O)c(C(=O)/C=C/c2ccccc2)c(OC)c1C | broth dilution | ATCC27853 | – | 5000 µg/mL |
| CC(C)Oc1c(NC(=O)c2ccc(NC(=O)[C@H](CC(N)=O)NC(=O)c3ccc(NC(=O)c4cccc([N+](=O)[O-])c4)cc3)cc2)ccc(C(=O)Nc2ccc(C(=O)O)cc2)c1O | – | PA14 | – | > 64 µg/mL |
| CC(=O)NC1CN(Cc2ccc3cc4c(c(O)c3c2)C(=O)C2=C(O)[C@]3(O)C(=O)C(C(N)=O)=C(O)[C@@H](N(C)C)[C@@H]3C[C@@H]2C4)C1 | broth dilution | ATCC27853 | – | 32 µg/mL |
| CCCCCCC/C=C/C(=O)N1C(=O)/C(=C(\O)C2CCNCC2)C(=O)C1CC(C)C (stereo not shown) | – | PA01 | – | 25 µg/mL |
| CC1=NN(CNc2ccccc2)C(=O)C1=NNn1c(-c2ccccc2)nc2ccccc2c1=O | broth dilution | – | 24 h | 111 µM |
| CC(C)Oc1c(NC(=O)c2ccc(NC(=O)[C@H](CC(N)=O)NC(=O)c3ccc(NC(=O)c4ccc(C#N)cc4)cc3)cc2)ccc(C(=O)Nc2cccc(C(=O)O)c2)c1O | – | PA14 | – | > 64 µg/mL |
| Fc1ccc(-c2nc3ccccc3n2Cc2ccccc2)cc1 | broth dilution | ATCC27853 | – | 128 µg/mL |
| CN(C)[C@@H]1C(O)=C(C(N)=O)C(=O)[C@@]2(O)C(O)=C3C(=O)c4c(O)c(NCC(C)(C)CN5CCCC5)nc(Cl)c4C[C@H]3C[C@@H]12.Cl | broth dilution | ATCC27853 | – | 32 µg/mL |
| C[C@H]1COc2c(N3CCN(C)CC3)c(F)cc3c(=O)c(C(=O)O)cn1c23 | broth dilution | – | – | 138 µM |
| C[C@H]1COc2c(N3CCN(C)CC3)c(F)cc3c(=O)c(C(=O)O)cn1c23 | agar dilution | ATCC27 | – | 1 µg/mL |
| CN(C)c1ccc(-c2ccc3cc4c(c(O)c3c2)C(=O)C2=C(O)[C@]3(O)C(=O)C(C(N)=O)=C(O)[C@@H](N(C)C)[C@@H]3C[C@@H]2C4)cc1 | broth dilution | ATCC27853 | – | 32 µg/mL |

| SMILES | test | test system | conditions | MIC |
| --- | --- | --- | --- | --- |
| CC(C)CCNc1nc(Cl)c2c(c1O)C(=O)C1=C(O)[C@]3(O)C(=O)C(C(N)=O)=C(O)[C@@H](N(C)C)[C@@H]3C[C@@H]1C2.Cl.Cl.Cl | broth dilution | ATCC27853 | – | > 32 µg/mL |
| Cc1ccc(C)n1-c1ccc(-c2n[nH]c(=S)[nH]2)cc1 | broth dilution | ATCC10145 | 18 h | 8 µg/mL |
| Fc1ccccc1NCc1ccc(Oc2ccccn2)cc1 | – | – | – | > 25 µg/mL |
| Cc1ccc(C)n1-c1ccc(-c2nnc(-c3ccc(N(C)C)cc3)[nH]2)cc1 | broth dilution | ATCC10145 | 18 h | 250 µg/mL |
| CC1(C)SC2C(NC(=O)C(NC(=O)C3=C(O)C(Cc4ccc(F)cc4)NC3=O)c3ccccc3)C(=O)N2C1C(=O)O (stereo not shown) | – | – | – | 25 µg/mL |
| CC(C)Oc1c(NC(=O)c2ccc(NC(=O)[C@H](CC(N)=O)NC(=O)c3ccc(NC(=O)CCc4ccc(C#N)cc4)cc3)cc2)ccc(C(=O)Nc2ccc(C(=O)O)cc2)c1O | – | PA14 | – | > 64 µg/mL |
| O=[N+]([O-])c1ccc(-c2nc3cccc(O)c3[nH]2)o1 | broth dilution | ATCC27853 | – | > 64 µg/mL |
| CC(C)Oc1c(-n2cc(-c3ccc(NC(=O)C(CC(N)=O)NC(=O)c4ccc(NC(=O)c5ccc(C#N)cc5)cc4)cc3)nn2)ccc(C(=O)Nc2ccc(C(=O)O)cc2)c1O (stereo not shown) | – | PA14 | – | 8 µg/mL |
| O=C(CCCCCCCCCC[P+](c1ccccc1)(c1ccccc1)c1ccccc1)Nc1cc(O)c(O)c(O)c1.[Br-] | broth dilution | ATCC27853 | 18 h | > 32 µg/mL |
| COc1c(C(=O)Nc2ccc(C(=O)O)cc2)ccc2nc(-c3cc(NC(=O)C(CC(N)=O)NC(=O)c4ccc(NC(=O)c5ccc(C#N)cc5)cc4)cn3C)[nH]c12 (stereo not shown) | – | PA14 | – | > 64 µg/mL |
| CN(C)[C@@H]1C(O)=C(C(N)=O)C(=O)[C@@]2(O)C(O)=C3C(=O)c4c(cc5ccc(CN6CC(F)C6)cc5c4O)C[C@H]3C[C@@H]12 | broth dilution | ATCC27853 | – | 32 µg/mL |
| CCCCCCC#Cc1cncc(-c2nnc(SCc3ccc([N+](=O)[O-])o3)n2C)c1 | – | – | – | ≥ 20 µg/mL |
| Cn1cc(NC(=O)C(CC(N)=O)NC(=O)c2ccc(NC(=O)c3ccc(C#N)cc3)cc2)cc1-c1nc2ccc(C(=O)Nc3ccc(C(=O)O)cc3)c(O)c2[nH]1 (stereo not shown) | – | PA14 | – | > 64 µg/mL |
| O=C1NN=C(N=Cc2ccc(O)cc2O)C1=NNn1c(-c2ccccc2)nc2ccccc2c1=O | broth dilution | – | 24 h | 53.5 µM |
| CC(C)Oc1c(NC(=O)c2ccc(NC(=O)[C@H](CC(N)=O)NC(=O)c3ccc(-c4nn[nH]c4-c4ccc(C#N)cc4)cc3)cc2)ccc(C(=O)Nc2ccc(C(=O)O)cc2)c1O | – | PA14 | – | > 64 µg/mL |
| O=C(Nc1ccc([N+](=O)[O-])cc1F)c1ccccc1O | broth dilution | ATCC27853 | – | > 64 µg/mL |
| CC1(C)SC2C(NC(=O)C(NC(=O)C3=C(O)C4CCCN4C3=O)c3ccccc3)C(=O)N2C1C(=O)O (stereo not shown) | – | – | – | 50 µg/mL |
| CCN1CCN(C(=O)N[C@@H](C(=O)N[C@@H]2C(=O)N3C(C(=O)O)=C(CSc4nnnn4C)CS[C@H]23)c2ccc(O)cc2)C(=O)C1=O | broth dilution | PAO1 | – | 4 µg/mL |
